The values that follow come from ChEMBL document CHEMBL3994567, “Design and synthesis of selective, small molecule inhibitors of coactivator-associated arginine methyltransferase 1 (CARM1)” (Medchemcomm, 2016).

The target of assay [1] is T1, Histone-arginine methyltransferase CARM1 (Homo sapiens, UniProt Q86X55).
T1 sequence (Q86X55 whole entry): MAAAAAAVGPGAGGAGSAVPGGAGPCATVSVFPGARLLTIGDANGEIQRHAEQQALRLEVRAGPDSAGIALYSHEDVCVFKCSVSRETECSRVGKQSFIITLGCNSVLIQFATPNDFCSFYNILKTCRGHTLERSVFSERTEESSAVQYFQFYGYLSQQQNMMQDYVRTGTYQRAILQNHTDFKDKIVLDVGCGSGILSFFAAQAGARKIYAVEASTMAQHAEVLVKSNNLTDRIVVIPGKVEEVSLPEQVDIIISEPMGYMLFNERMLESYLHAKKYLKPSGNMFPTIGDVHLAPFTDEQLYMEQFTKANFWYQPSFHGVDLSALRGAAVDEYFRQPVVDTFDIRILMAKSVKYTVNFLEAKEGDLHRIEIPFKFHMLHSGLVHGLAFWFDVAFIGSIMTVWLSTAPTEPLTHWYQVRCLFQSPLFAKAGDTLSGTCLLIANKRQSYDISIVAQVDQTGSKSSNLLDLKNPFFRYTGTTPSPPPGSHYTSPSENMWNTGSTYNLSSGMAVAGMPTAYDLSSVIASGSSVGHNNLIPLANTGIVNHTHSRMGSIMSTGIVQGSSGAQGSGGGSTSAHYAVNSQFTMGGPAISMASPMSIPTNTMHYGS
The experiment in a line: Inhibition of CARM1 (unknown origin). Summed up:
(§1)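 Radiometric methyltransfer assay. Enzyme transfers a tritiated methyl from ³H-SAM onto a biotin-labelled peptide substrate, with unlabelled SAM added when needed. The methylated peptide is captured in FlashPlate wells and counted by scintillation. IC50 comes from titrating compound under balanced conditions, with both peptide substrate and SAM at their Km concentrations.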

For assay [2], the target named is T2, Histone-arginine methyltransferase CARM1 (Homo sapiens) (UniProt Q86X55).
T2 sequence (whole entry): T1 sequence (Q86X55 whole entry)
Put plainly: Noncompetitive inhibition of CARM1 (unknown origin) at varying levels of peptide substrate and cofactor 3H-SAM by scintillation proximity assay.

Assay [3] has as its target Protein arginine N-methyltransferase 5 (Homo sapiens, UniProt O14744). Put plainly: Inhibition of PRMT5 (unknown origin). Put shortly:
as §1

Activity calls are given as the source filed them. The calls are words filed in the database; no cut-off is given here.

Chain of Protein arginine N-methyltransferase 5 (O14744 whole entry): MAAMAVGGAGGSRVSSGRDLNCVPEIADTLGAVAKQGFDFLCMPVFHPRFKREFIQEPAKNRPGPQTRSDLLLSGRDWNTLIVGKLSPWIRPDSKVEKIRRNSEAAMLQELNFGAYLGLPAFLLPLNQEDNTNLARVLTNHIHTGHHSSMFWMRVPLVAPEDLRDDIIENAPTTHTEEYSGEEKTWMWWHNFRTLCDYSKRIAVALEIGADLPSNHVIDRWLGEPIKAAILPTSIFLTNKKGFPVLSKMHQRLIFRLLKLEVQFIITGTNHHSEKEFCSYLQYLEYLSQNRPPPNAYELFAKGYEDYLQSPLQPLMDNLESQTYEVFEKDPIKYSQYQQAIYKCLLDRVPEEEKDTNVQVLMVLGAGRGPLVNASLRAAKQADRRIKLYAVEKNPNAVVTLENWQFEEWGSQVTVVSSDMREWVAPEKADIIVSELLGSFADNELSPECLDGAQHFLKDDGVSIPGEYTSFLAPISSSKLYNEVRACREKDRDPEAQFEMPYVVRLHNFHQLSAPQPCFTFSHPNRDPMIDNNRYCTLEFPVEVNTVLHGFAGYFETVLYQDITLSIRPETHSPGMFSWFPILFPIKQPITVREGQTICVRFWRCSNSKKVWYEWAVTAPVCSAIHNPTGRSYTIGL

As usually defined, the IC50 is the concentration at which inhibition is half-maximal. A higher IC50 goes with a need for much substance. `CNCCN1CC(NCc2cccc(Br)c2)C1`: in assay [1], the IC50 came out at 67 nM.

Regarding `CNCCN1CCC(NCc2cccc(Br)c2)CC1`, the inhibition entry in assay [2] was “Active”. Further, the IC50 was greater than 50000 nM in assay [3] and 94 nM in assay [1].

As for `CNCCN1CC(NCc2cccc(OC(F)(F)F)c2)C1`, inhibition in assay [1] was half-maximal at 90 nM (IC50).

Molecule `CNCCN1CCC(NCc2cccc(C(F)(F)F)c2)CC1` returned an IC50 in assay [1] of 302 nM.

`CNCCN1CC(NCc2cccc(C(F)(F)F)c2)C1` came in with an IC50 in assay [1] of 94 nM.

As to `CNCCN1CCC(NCc2ccccc2)CC1`, the IC50 in assay [3] was greater than 50000 nM; in assay [1], 471 nM.

`CNCCN1CC(NCc2cccc(Cl)c2)C1` returned an IC50 in assay [1] of 50 nM.

As for `CNCCN1CCC(NCc2cccc(OC(F)(F)F)c2)CC1`, the IC50 in assay [1] was 342 nM.

Take `CNCCN1CCC(NCc2cccc(-c3ccccc3)c2)CC1`: the IC50 in assay [1] came to 330 nM.

On to `CNCCN1CCC(NCc2cccc(Cl)c2)CC1`, for which half-maximal inhibition in assay [1] (IC50) was put at 157 nM.

The molecule `CNCCN1CC(NCc2cccc(F)c2)C1` yielded an IC50 in assay [1] of 130 nM.

The molecule `CNCCN1CC(OCc2cccc(OC(F)(F)F)c2)C1` displayed an IC50 in assay [1] of 144 nM.

Regarding `CNCCN1CCC(NCc2cccc(F)c2)CC1`, in assay [1], it took 223 nM to reach half-maximal inhibition (IC50).
